Measured values reported in paper PMC3166448 (Urology, 2011).
“Also recorded” adds a separate entry of the source. Counter-ions that a name gives are not always drawn.

Key:
[1] = Plasma pharmacokinetics after first IPI-504 dose; assay type: in vivo, human; details: for Time of peak plasma concentration: relative to the 30-minute infusion
[2] = system: castration-resistant prostate cancer (CRPC); details: cited from earlier work
[3] = cited from earlier work
[4] = system: androgen-dependent and androgen-independent prostate cancer xenografts; details: 3 (Solit et al); cited from earlier work
[5] = twice-weekly; cited from earlier work
[6] = system: cytochrome P450 3A4 (CYP3A4); details: in vitro; cited from earlier work
[7] = system: patients with castration-resistant prostate cancer (CRPC); assay: Phase 2 trial: treatment-emergent adverse events; assay type: in vivo, human
[8] = system: castration-resistant prostate cancer (CRPC); assay: Phase 2 trial: PSA response / antitumor outcome; assay type: in vivo, human
In short: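 Adults (>18 years) with progressive CRPC (two serial PSA rises or progressive radiographic metastases, serum testosterone < 50 […]). Group A was chemotherapy-naïve; Group B had radiographic metastases, progression on or intolerance to docetaxel, and ≤3 prior chemotherapy regimens. Test compound 400 mg/m2 given as a 30-min IV infusion on days 1, 4, 8 and 11 of 21-day cycles; later continuation allowed at 300 mg/m2.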

[9] = 17-AAG: ref 5; IPI-504: ref 6; cited from earlier work
[10] = plasma after first IPI-504 dose 400 mg/m^2 iv
[11] = Grade ≥ 3, N=19, IPI-504 400 mg/m^2 iv
[12] = TEAE in > 25% of study population, N=19
[13] = any grade, N=19, IPI-504 400 mg/m^2 iv
[14] = of the 19 patients enrolled and treated

## C=CCNC1=C2C[C@@H](C)C[C@H](OC)[C@H](O)[C@@H](C)/C=C(\C)[C@H](OC(N)=O)[C@@H](OC)/C=C\C=C(/C)C(=O)NC(=CC1=O)C2=O [17-AAG, 17-allylamine-17-demethoxygeldanamycin, reference compound]
[1]; [10]
  Mean AUC0-∞: 9,847 ng*hr/mL
  mean T1/2: 1.4 h
[1]
  Time of peak plasma concentration: at the end of the infusion
[2]
  Antitumor activity in clinical trials in patients with CRPC: negligible antitumor activity
[3]
  Hepatotoxicity in phase I trials: dose limiting toxicity
[4]
  Growth of prostate cancer xenografts: dose-dependent growth inhibition

## CO[C@H]1/C=C/C=C(\C)C(=O)NC2=CC(=O)C(N)=C(C[C@@H](C)C[C@H](OC)[C@H](O)[C@@H](C)/C=C(\C)[C@@H]1OC(N)=O)C2=O [17-AG]
[1]; [10]
  mean T1/2: 5.2 h
[1]
  Time of peak plasma concentration: ranging from the end of the infusion to 1.5 hours post-infusion
[1]; sum of IPI-504, 17-AAG and 17-AG without adjustment for molecular weight
  Share of the total measured exposure: approximately 68%

## C=CCNc1c(O)cc2c(O)c1C[C@@H](C)C[C@H](OC)[C@H](O)[C@@H](C)/C=C(\C)[C@H](OC(N)=O)[C@@H](OC)/C=C\C=C(/C)C(=O)N2 [IPI-504, retaspimycin hydrochloride]
[1]; human, in vivo, 400 mg/m^2
  AUC: 26400 ng·h/mL
[1]; human, in vivo, iv, 400 mg/m2
  AUC(0-inf): 11700 ng·h/mL
[1]
  Time of peak plasma concentration: at the end of the infusion
[5]
  Maximum tolerated dose as a single agent: ≥ 400 mg/m^2
[6]
  Involvement of CYP3A4 in metabolism: involved in the metabolism
[7]; 1 day before hepatic failure, at study drug administration
  Grade 3 AST elevation in the patient who died of hepatic failure: 339 U/L
[7]; Cycle 1, Dose 2, from 32 U/L at baseline
  AST elevation (Grade 4) in the second patient: 863 U/L
[7]; Cycle 1, Dose 2, from a normal baseline level
  ALT elevation (Grade 3) in the second patient: 659 U/L
[7]; Cycle 2, Dose 3, prompted study drug discontinuation, returned to normal 4 days later
  AST elevation (Grade 3) in one patient: 397 U/L
[7]; [11]
  ALT Increased, patients with TEAE (Grade ≥ 3): 1 (5) n (%)
  AST Increased, patients with TEAE (Grade ≥ 3): 2 (11) n (%)
  Anemia, patients with TEAE (Grade ≥ 3): 1 (5) n (%)
  Anorexia, patients with TEAE (Grade ≥ 3): 1 (5) n (%)
  Anxiety, patients with TEAE (Grade ≥ 3): 0 n (%)
  Arthralgia, patients with TEAE (Grade ≥ 3): 0 n (%)
  Back Pain, patients with TEAE (Grade ≥ 3): 1 (5) n (%)
  Constipation, patients with TEAE (Grade ≥ 3): 0 n (%)
  Dehydration, patients with TEAE (Grade ≥ 3): 3 (16) n (%)
  Diarrhea, patients with TEAE (Grade ≥ 3): 1 (5) n (%)
  Fatigue, patients with TEAE (Grade ≥ 3): 1 (5) n (%)
  Headache, patients with TEAE (Grade ≥ 3): 0 n (%)
  Hypokalemia, patients with TEAE (Grade ≥ 3): 0 n (%)
  Hyponatremia, patients with TEAE (Grade ≥ 3): 2 (11) n (%)
  Infusion Site Pain, patients with TEAE (Grade ≥ 3): 0 n (%)
  Musculoskeletal Pain, patients with TEAE (Grade ≥ 3): 0 n (%)
  Myalgia, patients with TEAE (Grade ≥ 3): 0 n (%)
  Nausea, patients with TEAE (Grade ≥ 3): 1 (5) n (%)
  Pain in Extremity, patients with TEAE (Grade ≥ 3): 0 n (%)
  Pneumonia, patients with TEAE (Grade ≥ 3): 2 (11) n (%)
  Pyrexia, patients with TEAE (Grade ≥ 3): 0 n (%)
  Vomiting, patients with TEAE (Grade ≥ 3): 1 (5) n (%)
[7]; [12]
  Anorexia, share of study population: 26%
  Arthralgia, share of study population: 26%
[7]; [13]
  ALT Increased, patients with any TEAE: 2 (11) n (%)
  AST Increased, patients with any TEAE: 2 (11) n (%)
  Anemia, patients with any TEAE: 4 (21) n (%)
  Anorexia, patients with any TEAE: 5 (26) n (%)
  Anxiety, patients with any TEAE: 2 (11) n (%)
  Arthralgia, patients with any TEAE: 5 (26) n (%)
  Back Pain, patients with any TEAE: 2 (11) n (%)
  Constipation, patients with any TEAE: 4 (21) n (%)
  Dehydration, patients with any TEAE: 4 (21) n (%)
  Diarrhea, patients with any TEAE: 8 (42) n (%)
  Fatigue, patients with any TEAE: 6 (32) n (%)
  Headache, patients with any TEAE: 2 (11) n (%)
  Hypokalemia, patients with any TEAE: 2 (11) n (%)
  Hyponatremia, patients with any TEAE: 2 (11) n (%)
  Infusion Site Pain, patients with any TEAE: 4 (21) n (%)
  Musculoskeletal Pain, patients with any TEAE: 3 (16) n (%)
  Myalgia, patients with any TEAE: 3 (16) n (%)
  Pain in Extremity, patients with any TEAE: 4 (21) n (%)
  Pneumonia, patients with any TEAE: 2 (11) n (%)
  Pyrexia, patients with any TEAE: 3 (16) n (%)
  Vomiting, patients with any TEAE: 4 (21) n (%)
[7]; any grade, N=19, IPI-504 400 mg/m^2 iv days 1, 4, 8, 11 of 21-day cycle
  Nausea, patients with any TEAE: 9 (47) n (%)
[7]; [14]
  Patients reported with treatment-emergent AEs (TEAEs), number: 18 patients
  Patients whose TEAEs resulted in death, percent: 11%
  Patients with CTCAE Grade 3 or higher TEAEs, number: 11 patients
  Patients with CTCAE Grade 3 or higher TEAEs, percent: 58%
[8]; Groups A and B, N=19
  Patients achieving ≥ 50% post-treatment decline in PSA (PSA response): No PSA responses; also recorded: No patients
[8]; one Group A (chemotherapy-naïve) patient
  PSA decline from baseline in one patient: 48%
[8]; one Group A patient
  Time on treatment of the patient with PSA decline: 9 cycles
[8]; one Group A patient, after the interim analysis
  Time on study until discontinuation due to disease progression: approximately 2 years
[8]; single agent, 400 mg/m^2
  Overall antitumor activity: minimal effect on PSA or tumor burden; also recorded: negligible antitumor activity
[9]
  Solubility: water-soluble
